Test results published in PMC3334839 (The Journal of Neuroscience, 2012).
Substitutions are numbered along the chain they refer to.

Legend:
human α1 GlyR = biological target: T1, human α1 GlyR (Homo sapiens, UniProt P23415); test: cell-based; format: cell-based; details: for efficacy in potentiating IGly relative to AEA: concentration-response, α1 subunit (Fig. 5B)
T1 sequence (P23415 29-457): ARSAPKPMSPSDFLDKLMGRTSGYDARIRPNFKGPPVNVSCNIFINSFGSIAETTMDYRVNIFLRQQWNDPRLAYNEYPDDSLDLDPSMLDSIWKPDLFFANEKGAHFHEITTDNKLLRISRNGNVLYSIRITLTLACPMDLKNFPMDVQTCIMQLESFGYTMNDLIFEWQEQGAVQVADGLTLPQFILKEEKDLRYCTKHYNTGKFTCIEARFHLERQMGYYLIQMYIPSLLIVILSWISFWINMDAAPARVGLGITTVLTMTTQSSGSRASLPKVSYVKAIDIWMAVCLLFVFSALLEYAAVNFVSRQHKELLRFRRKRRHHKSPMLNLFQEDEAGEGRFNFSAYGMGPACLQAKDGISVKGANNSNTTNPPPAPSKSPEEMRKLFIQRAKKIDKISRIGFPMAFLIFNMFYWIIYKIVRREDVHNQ

[1] = system: native GlyRs in cultured spinal neurons; test: Whole-cell patch-clamp of Gly-activated current; format: cell-based, rat; details: vs vehicle
How it was run: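 Spinal cords from postnatal day 0 rats, papain-dissociated (20 U/ml, 37°C, 40 min). Plated at 300,000 cells/ml on poly-d-lysine in MEM/10% FBS, cultured ≥10 d, washed 30 min in external solution. Whole-cell, −60 mV, 20–22°C.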

[2] = biological target: T2, S296A mutant human α1 GlyR (Homo sapiens, UniProt P23415, S324A); test: cell-based; format: cell-based; details: for effect of S296A mutation on cannabinoid-induced potentiation of IGly: cannabinoid 1 μM, EC2 Gly (10 μM), vs wild-type α1
T2 sequence (P23415 29-457 S324A): T1 sequence (P23415 29-457) with S296A

rat α3 GlyR = biological target: T3, rat α3 GlyR (Rattus norvegicus, UniProt P24524); test: Whole-cell patch-clamp of IGly in HEK-293 cells expressing α3 GlyRs; format: cell-based; details: read-out: EC50 for Gly (concentration-response curve); α3 subunit
T3 sequence (P24524 34-464): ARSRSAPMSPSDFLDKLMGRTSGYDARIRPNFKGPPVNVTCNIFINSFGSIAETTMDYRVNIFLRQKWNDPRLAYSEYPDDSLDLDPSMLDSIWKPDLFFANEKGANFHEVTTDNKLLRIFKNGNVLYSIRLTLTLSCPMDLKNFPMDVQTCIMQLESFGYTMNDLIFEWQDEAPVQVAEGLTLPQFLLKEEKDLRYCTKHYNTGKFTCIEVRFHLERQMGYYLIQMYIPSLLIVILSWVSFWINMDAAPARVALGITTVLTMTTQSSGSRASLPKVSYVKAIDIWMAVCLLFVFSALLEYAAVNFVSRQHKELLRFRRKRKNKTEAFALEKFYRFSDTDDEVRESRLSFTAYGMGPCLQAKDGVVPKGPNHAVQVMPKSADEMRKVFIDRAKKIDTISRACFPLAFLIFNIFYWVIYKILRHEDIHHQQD

rat α2 GlyR = biological target: T4, rat α2 GlyR (Rattus norvegicus, UniProt P22771); test: Whole-cell patch-clamp of IGly in HEK-293 cells expressing α2 GlyRs; format: cell-based; details: read-out: EC50 for Gly (concentration-response curve); α2 subunit
T4 sequence (P22771 28-452): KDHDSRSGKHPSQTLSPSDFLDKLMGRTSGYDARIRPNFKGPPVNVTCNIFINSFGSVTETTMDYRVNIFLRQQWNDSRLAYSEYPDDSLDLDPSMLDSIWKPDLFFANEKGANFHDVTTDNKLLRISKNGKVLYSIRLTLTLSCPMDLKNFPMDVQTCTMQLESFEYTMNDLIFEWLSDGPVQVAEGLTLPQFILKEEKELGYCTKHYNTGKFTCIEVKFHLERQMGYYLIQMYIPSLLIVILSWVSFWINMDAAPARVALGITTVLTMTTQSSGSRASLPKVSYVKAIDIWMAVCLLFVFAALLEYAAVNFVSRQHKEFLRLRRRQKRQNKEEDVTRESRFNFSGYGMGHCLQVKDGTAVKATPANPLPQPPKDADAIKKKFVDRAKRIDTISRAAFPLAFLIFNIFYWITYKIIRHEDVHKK

[3] = 3 μM coapplied, apparently competitive, parallel rightward shift
[4] = HEK293, read-out: inhibition of IGly

Question: `CCCCCC=CCC=CCC=CCC=CCCCC(=O)NCC` [Dehydroxyl-AEA, Dehydroxylanandamide] was tested. Which “efficacy in potentiating IGly relative to AEA” value (human α1 GlyR) did it give?
Answer: reduced efficacy

Question: `Cc1c(C(=O)NN2CCCCC2)nn(-c2ccc(Cl)cc2Cl)c1-c1ccc(I)cc1` [AM251] was tested. Which “effect of antagonist on AEA-induced potentiation of IGly” value (shortened to “effect of antagonist”) ([1]; antagonist 1 μM) did it give?
Answer: did not significantly alter

Question: How did the “effect on AEA-induced potentiation of IGly” value (human α1 GlyR; [3]) turn out when Desoxyanandamide [Desoxy-AEA] was run?
Answer: inhibited

Question: What about the “effect on THC-induced potentiation of IGly” value (human α1 GlyR; [3]) of the same compound?
Answer: inhibited

Question: What about the “efficacy in potentiating IGly relative to AEA” value (human α1 GlyR) of the same compound?
Answer: reduced efficacy

Question: For `CCCCCc1cc(O)c2c(c1)OC(C)(C)[C@@H]1CCC(C)=C[C@@H]21` [THC, Δ^9-tetrahydrocannabinol], which “effect of S296A mutation on cannabinoid-induced potentiation of IGly” value (from here on “effect of S296A mutation”) [2] is on record?
Answer: significantly reduced

Question: What does the source list for `O=C1C[C@@H]2OCC=C3CN4CC[C@]56c7ccccc7N1[C@H]5[C@H]2[C@H]3C[C@H]46` [strychnine]?
Answer: inhibition at 0.1 µM [2, 4]: 81 ± 13%; inhibition at 0.1 µM (human α1 GlyR; [4]): 78 ± 9%

Question: For `C=C(C)[C@@H]1CCC(C)=C[C@H]1c1c(O)cc(CCCCC)cc1O` [CBD, cannabidiol], which “effect of S296A mutation” value [2] is on record?
Answer: significantly reduced

Question: What does the source list for `NCC(=O)O` [Gly, glycine]?
Answer: EC50 (rat α3 GlyR): 354 ± 29 µM; maximal current density (MCD) [2]: 906 ± 147 pA/pF; maximal current density (MCD) (human α1 GlyR): 912 ± 153 pA/pF; EC50 (rat α2 GlyR): 128 ± 10 µM

Question: Which “effect of antagonist” value ([1]; antagonist 2 μM) does the source give for `Oc1cc2c(cc1O)CN(C(=S)NCCc1ccc(Cl)cc1)CCC2` [capsazepine] here?
Answer: did not significantly alter

Question: With SR144528 as the compound, how does the “effect of antagonist” value ([1]; antagonist 1 μM) read?
Answer: did not significantly alter

Question: For `CCCCCCC(C)(C)c1cc(O)c2c(c1)OC(C)(C)[C@@H]1CC=C(CO)C[C@@H]21` [HU210], which “effect of S296A mutation” value [2] is on record?
Answer: significantly reduced
